Bioassay records: PubChem, several laboratories
Compounds with a hit are over-represented: about 11% of the library has one in this group of screens.
RORA act – activators of human nuclear receptor RORA | P35398 | CHO-K1 Gal4-RORA LBD luciferase reporter, luminescence; percent increase over mock-subtracted basal signal | activation, % at 10 µM | hit rate 1.5% among 65,000;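 active means activation above the mean of all tested compounds plus 3 SD, cut at about 49% in these data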;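 further: 0% = DMSO-treated RORA cells and 100% = added signal equal to DMSO minus mock-transfected cells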
M1 antag – antagonists of rat M1 muscarinic receptor | P08482 | CHO-M1 cells, Fluo-4 calcium, ACh EC80 antagonist mode; hits give low values | B-score at 10 µM | hit rate 3.4% among 64,000 | AID 628;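 active means calcium fluorescence response, raw or row-and-column corrected B-score, differing from the plate sample mean either way at a set confidence level, mostly lower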
Target sequence (P08482 whole entry, looked up): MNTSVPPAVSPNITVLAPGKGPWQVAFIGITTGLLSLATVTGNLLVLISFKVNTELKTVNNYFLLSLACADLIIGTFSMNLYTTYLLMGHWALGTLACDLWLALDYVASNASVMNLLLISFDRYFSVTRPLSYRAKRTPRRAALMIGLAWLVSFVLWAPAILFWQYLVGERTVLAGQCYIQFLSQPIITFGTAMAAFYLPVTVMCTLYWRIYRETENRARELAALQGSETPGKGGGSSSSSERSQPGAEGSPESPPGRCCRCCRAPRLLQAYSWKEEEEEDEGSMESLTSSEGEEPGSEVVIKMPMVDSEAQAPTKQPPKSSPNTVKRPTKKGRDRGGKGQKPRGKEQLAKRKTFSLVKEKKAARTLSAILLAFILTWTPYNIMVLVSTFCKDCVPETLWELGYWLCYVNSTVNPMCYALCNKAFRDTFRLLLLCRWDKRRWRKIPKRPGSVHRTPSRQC
M1 agonist – agonists of M1 muscarinic receptor; CHO-M1 cells, Fluo-4 calcium fluorescence, agonist mode; hits give high values; B-score at 10 µM; hit rate 3% among 64,000; AID 626;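 active means fluorescence rise, raw or as B-score row- and column-corrected plate score, outside the 99.7% band of its plate's samples, either direction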
Htt clearance – compounds clearing mutant huntingtin protein. HeLa Exon1htt(103Q)mCFP, aggregate imaging; zero = plate's median compound well. inhibition, % at 1.5 µM. hit rate 0.42% among 47,000;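 active means inhibition of aggregate fluorescence above about 70%, also judged a hit by eye on the cell image, limit read from the data, passing the limit was not always enough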;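 further: cells exposed to compound for three days before fixation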
SF1 activator – activators of human nuclear receptor SF-1; hit rate 1.9% among 65,000; Q13285; activation, % at 10 µM; CHO-K1 Gal4-SF-1 LBD luciferase reporter; % increase over DMSO SF-1-specific signal;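 active means activation above the mean activation of all tested compounds plus 3 SD, cut at about 50% in these data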
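Material: Transient Gal4-SF-1 LBD reporter, CHO-K1 | Input: 4,000 cells/well | Dosing: One dose, 10 µM compound, 1% DMSO | Incubation: 20 h compound treatment, 37 °C | Detection: SteadyLite luciferase luminescence | Evaluation: Percent activation relative to DMSO median and mock-transfected background | Benchmarks: DMSO-treated SF-1-transfected cells as negative, DMSO-treated mock-transfected cells lacking SF-1 as background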
D1 mod – D1 dopamine receptor (human) allosteric modulation. B-score at 10 µM. HEK293 D1, CRE-luciferase, dopamine EC30 potentiation; actives deviate in either direction. P21728. hit rate 5.9% among 58,000;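 active means luminescence count or its row- and column-corrected plate score outside the 99.7% band of the plate's sample wells, on either side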
* hit, by the source's call; · = no result given.

SMILES | RORA act | M1 antag | M1 agonist | Htt clearance | SF1 activator | D1 mod
CCOC(=O)N1CCN(C(=O)c2ccc3nc(N4CCC(C)CC4)sc3c2)CC1 | 0 | -1.1 | 0.77 | -26 | 26 | ·
COc1cc(-c2nc3cnccn3c2Nc2c(C)cccc2C)ccc1O | · | · | · | -2 | · | ·
O=C(CN1C(=O)NC2(CCCc3ccccc32)C1=O)N1CCN(C(=O)c2ccco2)CC1 (centres undefined) | -5 | -0.066 | 0.38 | · | -17 | 0.037
Nn1cnnc1SCC(=O)Nc1ccc(C2CCCCC2)cc1 | 40 | 0.096 | -1 | · | 54* | -4.3*
Cc1cccc(CSc2nnc(-c3cccs3)n2Cc2ccco2)c1 | · | · | · | -105 | · | ·
CCc1ccccc1NC(=O)CSC1=C(C#N)C(c2ccc3c(c2)OCO3)C2=C(CCCC2=O)N1 (centres undefined) | -19 | 0.023 | -0.11 | 73* | -18 | -0.51
NC(=O)CSc1nnc(-c2ccc(S(=O)(=O)N3CCOCC3)cc2)n1CC1CCCO1 (centres undefined) | -9 | -2 | 0.44 | 28 | -4 | ·
CC1=CCC(C(=O)O)C(C(=O)O)C1 (centres undefined) | · | 0.29 | -2.5e-05 | 27 | · | 0.54
Cc1c(OCC(=O)OC(C)C)ccc2c3c(c(=O)oc12)CCC3 | -7 | 1.2 | -0.085 | · | -8 | 0.57
COc1cc(C2N(c3ccc(Cl)cc3)C(=O)C3CCCN32)cc(OC)c1OC (centres undefined) | -6 | 0.029 | -0.4 | 67 | 0 | 1
Cc1cccc(C)c1OCCCCc1c(C)n[nH]c1C | -14 | -0.85 | 0.14 | -13 | -9 | -0.55
Cc1[nH]c2ccc(C(=O)OCCN(C)C)cc2c1C | 5 | -0.35 | -0.63 | 10 | 2 | -4*
CCC(=O)Nc1nc2ccc(S(C)(=O)=O)cc2s1 | · | · | · | 62 | · | ·
CC(C)CC(=O)Nc1ccc2oc(-c3cccnc3)nc2c1 | 46 | 1.4 | -0.033 | -45 | 32 | -0.13
Clc1c(CSc2nc3ccccc3o2)nc2sccn12 | 41 | 0.47 | -0.47 | -15 | 24 | -1
COc1ccc2sc(NC(=O)c3ccco3)nc2c1 | -29 | 0.68 | -1.1 | · | -28 | -5.7*
Cc1ccc2nc3ccc(N4CCCC4)nn3c(=O)c2c1 | 54* | -1 | -0.03 | 33 | 46 | 0.27
Cc1cc(C)n(S(=O)(=O)c2cc(C(=O)O)c(Cl)cc2Cl)n1 | -7 | 2.3* | -1.3 | 60 | -5 | 1.9
c1ccc(-c2noc(-c3ccc4ccccc4c3)n2)cc1 | -24 | 0.32 | -0.073 | · | -50 | -7*
COc1ccc(-c2nsc3c(N4CCCC4)ncnc23)cc1 | -18 | -0.54 | -0.18 | -6 | -26 | -4.4*
CCSc1nnc(NC(=O)c2cccs2)s1 | 50* | 0.29 | 0.43 | · | 43 | 1.6
Cc1cc2nn(-c3ccccc3)nc2cc1NC(=O)c1cccs1 | 95* | -0.044 | 0.54 | -47 | 38 | -0.67
COc1ccc(OC)c(NC2=NC3(CCCCC3)N=C(N)N2)c1 | -7 | -0.49 | 0.035 | · | -2 | -5.2*
CCCNC(=O)c1ccc(SC)cc1OC | -4 | · | · | · | -1 | -0.26
COc1ccc(CNC(=O)CSc2nnc(Cn3nnc4ccccc43)n2C)cc1 | · | · | · | -5 | · | ·
SMILES | RORA act | M1 antag | M1 agonist | Htt clearance | SF1 activator | D1 mod
Cn1c(Cn2cnc3ccccc32)nnc1SCC(=O)CC(=O)Nc1ccccc1 | 10 | -0.047 | -1.2 | · | -14 | 0.21
O=C(O)CC(c1ccccc1)c1ccccc1 | -3 | -0.22 | -0.2 | 86* | 2 | -0.17
COc1ccc(Cl)cc1S(=O)(=O)Oc1ccc(NC(C)=O)cc1 | · | · | · | 28 | · | ·
CN(C(=O)c1ccc(C#N)cc1)c1nnc(-c2ccccn2)s1 | · | · | · | 80* | · | ·
O=C(COc1ccc(Cl)cc1)Nc1ccc(Cl)cn1 | 13 | -0.18 | 1.5 | · | -2 | 0.16
Cc1nc(SCC(=O)Nc2ccc3c(c2)OCCO3)c2oc3ccccc3c2n1 | -9 | 1.1 | -1.8 | -51 | -2 | ·
Cc1cc2nc(-c3ccc(SCC(=O)N4CCOCC4)nc3)[nH]c2cc1C | 11 | -0.58 | 12* | -4 | 42 | -2.6
CCCOc1ccc(OCCSc2ncccn2)cc1 | 48 | -0.23 | 0.5 | 14 | 28 | -1.2
CCCNC(=O)c1cc(-c2ccc(Br)cc2)on1 | 37 | 0.61 | 0.21 | · | 58* | 0.064
O=C(O)COc1ccc2c(c1)OCCO2 | -13 | 0.63 | 0.085 | · | -7 | 0.29
CC(C)Nc1ncnc2c1cnn2-c1ccccc1 | 30 | 0.39 | -0.73 | 3 | 15 | -4.4*
Cc1cccc(OCCCN2CCCCCC2)c1 | -1 | -2 | -0.0088 | -4 | 5 | -1.1
CC(NC(=O)Cc1cccs1)C(c1cccs1)N1CCOCC1 (centres undefined) | -11 | 1.7* | -0.32 | · | 5 | -0.77
Cc1cc(C(=O)Nc2sc3c(c2C#N)CCC3)no1 | 60* | 0.77 | 0.31 | -25 | 116* | -1.6
Cc1ccc(-c2nnc3c4ccccc4c(C)nn23)cc1S(=O)(=O)N1CCN(C)CC1 | 6 | -0.36 | 2 | · | -2 | 9.9*
CCn1c(SCC(=O)c2ccc(CNC(C)=O)o2)nnc1-c1cccs1 | -8 | 2* | 0.086 | -29 | 11 | -0.054
Nc1nc2n(n1)C(c1c(F)cccc1Cl)CC(c1ccc(F)cc1)N2 (centres undefined) | -7 | 0.42 | 0.0083 | 24 | 7 | 0.91
C=C(C)C1Cc2c(C)nn(-c3nc(C)cc(C)n3)c2C1 (centres undefined) | -18 | 0.22 | 0.82 | · | -5 | -2
COc1ccc(C(=O)Cn2nnc(-c3cccs3)n2)cc1 | -4 | -0.69 | 0.13 | · | 13 | 0.014
CC1CN(c2nc3c(c(=O)n(C)c(=O)n3C)n2Cc2c(F)cccc2Cl)CC(C)O1 (centres undefined) | 9 | 0.53 | 0.99 | · | 10 | 0.17
Cc1cc(C)n2nc(NCc3cccc(Br)c3)nc2n1 | 32 | -0.28 | -0.059 | 29 | -9 | ·
CCOc1cc(S(=O)(=O)NCc2ccccn2)ccc1Cl | · | · | · | -81 | · | ·
COc1ccc(NS(=O)(=O)c2cccc(-c3nnc(-c4ccccc4)o3)c2)cc1 | · | · | · | -135 | · | ·
CCOc1cc(S(=O)(=O)N2CCCCC2)ccc1Cl | 5 | · | · | 35 | 23 | -4*
c1ccc(-c2csc(Nc3cccnc3)n2)nc1 | 24 | -0.023 | 0.015 | -12 | 57* | 0.58
COc1ccc2c(=O)c(-c3nc(C)cs3)coc2c1 | -33 | 0.91 | 1.1 | 21 | -20 | -5.9*
OCCCc1nc2n(n1)C(c1cccs1)C=C(c1ccccc1)N2 (centres undefined) | -18 | -15* | 431* | · | -13 | 0.3
C/C=C/c1ccc(Oc2nnnn2-c2ccc(C(N)=O)cc2)c(OC)c1 | -9 | -0.13 | -0.78 | · | -10 | -6.5*
CCOc1ccc(OCC)c(NC(=O)CSc2nc3c(c(=O)n(C)c(=O)n3C)n2C(C)C)c1 | 17 | 0.22 | -0.69 | · | 101* | 2.2
CCc1nn2c(=O)cc(CSc3nc4sc5c(c4c(=O)n3C)CCCC5)nc2s1 | -16 | -0.37 | -0.91 | -14 | 5 | 0.21
